Screens (PubChem)
In the library only some 0.74% were active in any assay of this set; here they are far more common.
Tn6 DDE FP – inhibitors of Tn6 peptide binding to human fibrin DD(E) | P02675 | Fibrin DD(E) TRITC-Tn6 fluorescence polarization displacement | inhibition, % at 8.3 µM | 0.21% of 370,000 active;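 active means inhibition above a per-campaign cutoff: mean of compounds within control limits plus 3 SD, cut at about 15% in these data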;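 further: 0% = median of all compound wells on the plate and 100% = blocking peptide control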
Target sequence (P02675 whole entry, looked up): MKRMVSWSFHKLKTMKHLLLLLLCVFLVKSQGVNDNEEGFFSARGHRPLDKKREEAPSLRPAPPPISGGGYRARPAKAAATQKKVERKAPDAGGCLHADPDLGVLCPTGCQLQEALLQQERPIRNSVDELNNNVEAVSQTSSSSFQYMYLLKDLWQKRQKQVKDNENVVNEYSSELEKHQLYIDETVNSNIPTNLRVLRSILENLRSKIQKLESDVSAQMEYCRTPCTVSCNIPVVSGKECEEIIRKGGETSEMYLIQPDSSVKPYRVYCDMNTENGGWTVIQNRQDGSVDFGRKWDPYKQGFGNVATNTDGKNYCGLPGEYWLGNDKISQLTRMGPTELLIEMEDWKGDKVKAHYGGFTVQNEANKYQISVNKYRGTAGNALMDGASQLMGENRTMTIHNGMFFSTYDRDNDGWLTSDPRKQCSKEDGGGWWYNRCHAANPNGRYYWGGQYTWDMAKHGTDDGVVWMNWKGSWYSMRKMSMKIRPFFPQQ
Tn7 DDE FP – disrupts Tn7 cyclic peptide binding to fibrin D-Dimer-E complex | P02675 | FP displacement of FITC-Tn7 peptide from fibrin DD(E); 0% = median of compound wells per plate | inhibition, % at 8.3 µM | 0.13% of 370,000 active | AID 720508;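 active means inhibition above the mean of compounds falling within the control limits plus 3 SD of them, cut at about 14% in these data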;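 further: 0% = plate median of compound wells and 100% = 10 µM Aha-Tn7 peptide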
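Assay system: human fibrin DD(E) protein / Input: 2 µM fibrin DD(E) / Benchmarks: high control of 10 µM Aha-Tn7 peptide / Measured by: fluorescence polarization of the labelled Tn7 tracer / Medium: Tris buffer with calcium and detergent, pH 7.8 / Timing: 10 min compound pre-incubation, 3 h probe incubation at room temperature / Repeats: one replicate per compound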
ARFGAP1 inhibitor – rat ARFGAP1 inhibition; Arfgap1-stimulated ARF1 GTP hydrolysis, GDP FP detection; inhibition, % at 16.5 µM; 0.26% of 360,000 active; AID 651572;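 active means inhibition above a per-plate limit, mean inhibition of low control wells plus 3 SD, cut at about 25% in these data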;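 further: 0% = DMSO wells with enzyme and 100% = wells lacking Arfgap1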
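system = rat Arfgap1 catalytic domain, aa 1-136 | technique = FP, GDP Alexa 633 tracer displaced from anti-GDP antibody, 620/688 nm | compound = one concentration, 16.5 µM, DMSO 1.26% | medium = HEPES-based buffer, pH 7.5 | timing = compound-enzyme preincubation 20 min, reaction 120 min, detection 60 min, 25 °C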
ASAP1 GAP inh – blocks human ASAP1-stimulated Arf1 GTP hydrolysis | Q9ULH1 | GDP FP detection | inhibition, % at 16.5 µM | 0.19% of 360,000 active; in the data active means inhibition above about 25%;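 further: 0% = vehicle with enzyme and substrate and 100% = no enzyme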
Tn6 DDE ctr – DD(E)-Tn6 binding inhibition, counter-screen. inhibition, % at 8.3 µM. Fibrin DD(E), TRITC-Tn6 fluorescence polarization displacement; 0% = median of compound wells, not DMSO. shares compounds with Tn6 DDE FP. 2% of 680 active;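 active means inhibition above the mean of test compounds lying between the control limits plus 3 SD of those, cut at about 14% in these data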;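 further: 0% = median of compound wells and 100% = wells with Aha-Tn7 blocking peptide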
DDE Tn6 confirm – confirmation of inhibitors of Tn6 binding to human fibrin DD(E) | shares compounds with Tn6 DDE FP | FP displacement of TRITC-Tn6 peptide from DD(E); 0% = per-plate median of test wells | inhibition, % at 8.3 µM | 10% of 680 active;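 active means inhibition above the mean of compounds lying within the control limits plus 3 SD, cut at about 16% in these data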;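 further: 100% = high control wells holding a competing inhibitor peptide at 10 µM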
Starred values were filed as active, the others as inactive; . = not tested or not shown; + = active, no number; ! = not active in a repeat.

SMILES	Tn6 DDE FP	Tn7 DDE FP	ARFGAP1 inhibitor	ASAP1 GAP inh	Tn6 DDE ctr	DDE Tn6 confirm
Cc1cccc(NC(=O)C2CCN(S(=O)(=O)c3ccc(Cl)cc3)CC2)n1	17*	6	-14	-1	-3	-5
COc1ccc2c(CC#N)c[nH]c2c1	16*	2	-3	4	2	2
CC1=CN2C(=N)/C(=C/c3ccc([N+](=O)[O-])o3)C(=O)N=C2S1	20*	-5	-2	-1	-12	-10
CCC(Sc1nc2ncccc2[nH]1)C(=O)NC1CCCC1 (stereo unspecified)	18*	-1	-11	1	0	-1
Cc1ccc2c(c1)C(CS(=O)(=O)NC1CCCC1)NC2 (stereo unspecified)	2	-8	.	.	.	.
Cc1cc2cc(CNC(=O)c3cccc([N+](=O)[O-])c3)ccc2n1C	53*	6	8	-3	-3	-7
Cc1ccc(-c2nc(C3CCCN(S(=O)(=O)c4ccc(Cl)s4)C3)no2)cc1 (stereo unspecified)	-1	9	.	.	.	.
Cc1cc2ccccc2n1CCNC(=O)Cc1ccccc1	26*	11	-2	6	-6	-4
O=C1c2ccccc2CCC12N=NCC2c1ccc(Br)cc1 (stereo unspecified)	1	-2	-4	-9	.	.
COC(=O)[C@H]1C[C@@]2(C)c3ccccc3N(S(=O)(=O)c3ccccc3)[C@H]2N1C(=O)CNC1CCCCC1	-5	-7	.	.	.	.
C=CCN1C(C(=O)OC)CN(Cc2cn(Cc3ccc(Cl)cc3)nn2)CCS1(=O)=O (stereo unspecified)	3	11	.	.	.	.
CN(C)C(=O)c1cccc(-c2cnc3c(NC=O)cc(-c4ccccc4N(C)C)cn23)c1	31*	-8	8	23	3	-5
COC(=O)COC(=O)c1ccc(Oc2nc(OC)nc(N(C)C)n2)cc1	21*	-9	0	-5	0	4
CC(C)C(=O)NCCc1nc2ccccc2n1CCOc1ccccc1	15*	1	5	4	9	8
CC(COc1ccc(CC#N)cc1)CN1CCC(C(O)(c2ccccc2)c2ccccc2)CC1 (stereo unspecified)	-2	-5	.	.	.	.
O=C(CSc1nc2ccccc2[nH]1)NN=Cc1c(F)cccc1Cl	10	-3	.	.	.	.
O=C(Nc1ccc2nsnc2c1)N1CCCCCC1	-6	3	14	22	.	.
Cc1ccc(-n2c(SCC(=O)N/N=C/C=C\c3ccccc3[N+](=O)[O-])nnc2-c2ccccc2)cc1	-4	-6	.	.	.	.
CCCCC1CC(CSC(=N)N)OC1=O (stereo unspecified)	18*	6	-1	-4	1	-4
COC(=O)[C@]12C=CCN1[C@H](c1ccccc1)c1c(c3ccccc3n1S(=O)(=O)c1ccc(C)cc1)C2	19*	-9	.	.	2	4
CCCCCC(=O)Nc1ccc2oc(-c3cncc(Br)c3)nc2c1	16*	-1	15	15	-5	-13
COc1cccc(CNC2CCC23CCC(C)CC3)c1 (stereo unspecified)	-1	0	.	.	.	.
Cc1cc(C(C)(C)C)cc(S(=O)(=O)NCCc2ccncc2)c1C	21*	0	2	7	-5	-8
COc1ccc(NC(=O)C2CCN(S(=O)(=O)c3ccc4c(c3)NC(=O)C(C)S4)CC2)cc1 (stereo unspecified)	7	3	-11	1	.	.
CCOC(=O)C1(C)C(=O)CC2c3nc4ccccc4cc3CN2C1=O (stereo unspecified)	75*	4	8	7	4	47*
SMILES	Tn6 DDE FP	Tn7 DDE FP	ARFGAP1 inhibitor	ASAP1 GAP inh	Tn6 DDE ctr	DDE Tn6 confirm
O=C(O)c1ccc(-n2nc(C(F)(F)F)c3c2CCCC3)cc1	21*!	2	-2	-2	4	3
Cn1c(SCC(=O)NCCNC(=O)CSc2nnc(C(F)(F)F)n2C)nnc1C(F)(F)F	1	-4	4	-9	.	.
Cc1cc(C)c(S(=O)(=O)NCc2ccc3c(c2)cc(C)n3C)c(C)c1	59*	-3	3	-10	-4	8
O=[n+]1c2c(n([O-])c3cc(F)c(N4CCCC4)cc31)CCC2	16*	12	-8	1	4	17*
CC(=O)Nc1ccc(S(=O)(=O)NCc2ccc3c(c2)cc(C)n3C)cc1	62*	-1	10	12	-6	-9
CCOC(=O)C1CCN(c2nc(C)cc(C)c2C#N)CC1	-6	-6	6	-5	.	.
O=c1ccc2[n+]([O-])c3ccc(O)cc3oc-2c1	+	2	-104	-100	2	93*
O=C(CN1C(=O)c2cccnc2Oc2ccc(Cl)cc21)N1CCCC1	16*	3	3	1	1	0
O=C1C(SCCO)=C(SCCO)C(=O)c2ccccc21	2	2	-5	19	.	.
O=C(c1ccoc1)N1CCN(c2cc(-c3ccco3)nc3cc(-c4ccco4)nn23)CC1	1	5	.	.	.	.
O=C(O)CCN(Cc1ccccc1)S(=O)(=O)c1ccc(Cl)cc1F	16*	4	5	10	-1	-4
COC(=O)[C@]12C[C@H](CC(=O)NCCc3ccccc3OC)C(=O)N(Cc3cccc4ccccc34)C1=C[C@H](C1CCCC1)O[C@@H]2C	5	-9	.	.	.	.
Cc1nn(C)c(C)c1N1C(=O)c2cccc3c(N)ccc(c23)C1=O	19*	5	2	-14	12	3
CCCCC1CC(CSc2ncn[nH]2)OC1=O (stereo unspecified)	72*	6	-6	-7	-1	-7
